One experiment deals with MDA‐MB‐231 cells. The experiment can be described thus: MTT assay. In kind it is cell-based, human. Summed up:
(§1)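 Cells seeded in 48-well plates and serum-starved. They were then exposed for 72 h to test compound dissolved in DMSO over 0.1–200 μM, with viability read by MTT. IC50 calculated from concentration–response data; experiments in triplicate, reported as mean ± SD.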
(Formazan colour is commonly taken as a measure of viable cells.)

For experiment [1], the system named is MCF‐7 cells. The experiment is described as follows: MTT assay. In kind it is cell-based, human. Summed up:
as §1

In the next experiment the test system is MCF‐10A cells. The experiment can be described thus: MTT assay, cytotoxicity on normal cells. The experiment is classed as cell-based, human. As to conditions: 72 h. A digest of the protocol:
as §1

The test system of experiment [2] is Gram‐positive and Gram‐negative bacteria (E. coli, S. aureus, E. faecalis). The experiment can be described thus: MBC determination and ampicillin control, broth dilution, all strains. The experiment is classed as cell-based. As to conditions: all strains used, standard antibiotic control. Summed up: (§2)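 Broth dilution per CLSI. Overnight LB cultures diluted to 4000 CFU/mL in 96-well plates, then exposed to test compound at 1, 5, 10, 20, 50 or 100 μg/mL for 18 h at 37 °C. Growth read at 600 nm against DMSO-vehicle growth control; compound-only sterility control; ampicillin as strain-sensitivity control. MIC: lowest concentration inhibiting visible growth; MBC: lowest fully bactericidal concentration. Five experiments, each in triplicate.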
(In general: In broth dilution the organism is exposed to a series of concentrations in liquid medium.)

Experiment [3] addresses T1, labeled rabbit muscle actin (Oryctolagus cuniculus, UniProt P68135). The experiment can be described thus: In vitro actin polymerization assay. In kind it is biochemical. As to conditions: 5 μM; for actin polymerization curve, RFU reached (lowest point/plateau): CTRL about 37,000 RFU. A digest of the protocol: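 Labeled rabbit muscle actin incubated with test compound (5 μM) using a commercial polymerization kit. DMSO as negative control; latrunculin A and cytochalasin B (5 μM) as reference agents. Filament assembly followed by fluorescence (ex/em 365/410 nm) in kinetic mode for 1 h at room temperature; curves representative of three separate tests.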

The target of experiment [4] is T1, labeled rabbit muscle actin. The experiment is described as follows: In vitro actin depolymerization assay. In kind it is biochemical. Particulars: 5 μM, added after 1 h polymerization. A digest of the protocol:
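Labeled rabbit muscle actin first polymerized for 1 h under polymerization-assay conditions. Test compound (5 μM) then added, and fluorescence (ex/em 365/410 nm) monitored kinetically for another hour at room temperature. DMSO vehicle; latrunculin A and cytochalasin B (5 μM) as controls; three separate tests.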

The test system of experiment [5] is Escherichia coli (ATCC 25922). The experiment can be described thus: MIC determination, broth dilution. The experiment is classed as cell-based. As to conditions: E. coli ATCC 25922, broth dilution, 37 °C 18 h. Summed up: as §2
Experiment [6] concerns Staphylococcus aureus (ATCC 23235). The experiment can be described thus: MIC determination, broth dilution. As to conditions: S. aureus ATCC 23235, broth dilution, 37 °C 18 h. In kind it is cell-based. A digest of the protocol:
as §2

Experiment [7] relates to Enterococcus faecalis (ATCC 19433). The experiment is described as follows: MIC determination, broth dilution. In kind it is cell-based. As to conditions: E. faecalis ATCC 19433, broth dilution, 37 °C 18 h. A digest of the protocol: as §2
Experiment [8] concerns MCF‐7 cells. The experiment is described as follows: Immunofluorescence analysis of β‐actin. The experiment is classed as cell-based, human. Particulars: MCF‐7, 24 h, IC50 value / 5 μM.
The target in another experiment is T2, recombinant human topo I (Homo sapiens, UniProt P11387).
T2 sequence (P11387 1-765): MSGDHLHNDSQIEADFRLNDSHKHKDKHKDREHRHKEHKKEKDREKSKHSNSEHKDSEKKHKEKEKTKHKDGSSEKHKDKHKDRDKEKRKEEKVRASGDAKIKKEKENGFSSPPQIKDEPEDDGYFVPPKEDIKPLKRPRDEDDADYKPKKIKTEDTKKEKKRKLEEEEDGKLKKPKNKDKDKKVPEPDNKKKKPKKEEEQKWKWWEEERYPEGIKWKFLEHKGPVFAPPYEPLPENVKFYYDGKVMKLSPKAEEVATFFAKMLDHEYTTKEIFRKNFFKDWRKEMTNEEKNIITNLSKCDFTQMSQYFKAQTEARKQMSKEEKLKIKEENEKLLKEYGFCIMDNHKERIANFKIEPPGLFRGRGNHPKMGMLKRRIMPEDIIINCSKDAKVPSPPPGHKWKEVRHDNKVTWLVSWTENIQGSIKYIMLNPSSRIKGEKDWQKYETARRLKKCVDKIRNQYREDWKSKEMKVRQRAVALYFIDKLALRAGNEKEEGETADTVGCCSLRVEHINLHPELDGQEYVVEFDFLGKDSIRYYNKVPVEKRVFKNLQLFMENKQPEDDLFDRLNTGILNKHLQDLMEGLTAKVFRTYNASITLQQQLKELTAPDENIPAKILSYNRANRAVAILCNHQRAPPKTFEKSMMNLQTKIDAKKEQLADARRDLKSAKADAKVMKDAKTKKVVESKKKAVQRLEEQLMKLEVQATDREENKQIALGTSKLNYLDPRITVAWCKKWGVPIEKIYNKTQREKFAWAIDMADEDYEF
The experiment can be described thus: Human topoisomerase I relaxation assay. In kind it is biochemical. Particulars: 1 μM, supercoiled pHOT1 substrate. Summed up:
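Supercoiled pHOT1 (0.25 μg) relaxed by 2 U recombinant human topo I, without or with test compound at 1 μM; DMSO vehicle control; relaxed-DNA marker run alongside. Products separated on 1% agarose in 1X TAE without ethidium bromide and visualized on a UV transilluminator.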

The next experiment has as its target human topoisomerase II (Homo sapiens, UniProt P11388). The experiment is described as follows: Human topoisomerase II decatenation assay. Particulars: kDNA substrate. The experiment is classed as biochemical. Summed up:
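Decatenation of kinetoplast DNA (0.3 μg) by 3 U human topo II, with test compound at 1 or 10 μM or DMSO vehicle; linear and decatenated kDNA markers included. Gel: 1% agarose in 1X TAE with ethidium bromide (0.5 μg/ml), UV transilluminator read-out.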

In experiment [9] the test system is MCF‐7 cells. The experiment can be described thus: TUNEL assay. The experiment is classed as cell-based, human. Particulars: MCF‐7, 24 h, at IC50 value.
Setting [10] is: MCF‐10A normal mammary epithelium, MTT.

The values that follow come from publication PMC9804882 (Chemmedchem, 2022).

Some results are limits rather than exact numbers.

Sequence of human topoisomerase II (P11388 whole entry): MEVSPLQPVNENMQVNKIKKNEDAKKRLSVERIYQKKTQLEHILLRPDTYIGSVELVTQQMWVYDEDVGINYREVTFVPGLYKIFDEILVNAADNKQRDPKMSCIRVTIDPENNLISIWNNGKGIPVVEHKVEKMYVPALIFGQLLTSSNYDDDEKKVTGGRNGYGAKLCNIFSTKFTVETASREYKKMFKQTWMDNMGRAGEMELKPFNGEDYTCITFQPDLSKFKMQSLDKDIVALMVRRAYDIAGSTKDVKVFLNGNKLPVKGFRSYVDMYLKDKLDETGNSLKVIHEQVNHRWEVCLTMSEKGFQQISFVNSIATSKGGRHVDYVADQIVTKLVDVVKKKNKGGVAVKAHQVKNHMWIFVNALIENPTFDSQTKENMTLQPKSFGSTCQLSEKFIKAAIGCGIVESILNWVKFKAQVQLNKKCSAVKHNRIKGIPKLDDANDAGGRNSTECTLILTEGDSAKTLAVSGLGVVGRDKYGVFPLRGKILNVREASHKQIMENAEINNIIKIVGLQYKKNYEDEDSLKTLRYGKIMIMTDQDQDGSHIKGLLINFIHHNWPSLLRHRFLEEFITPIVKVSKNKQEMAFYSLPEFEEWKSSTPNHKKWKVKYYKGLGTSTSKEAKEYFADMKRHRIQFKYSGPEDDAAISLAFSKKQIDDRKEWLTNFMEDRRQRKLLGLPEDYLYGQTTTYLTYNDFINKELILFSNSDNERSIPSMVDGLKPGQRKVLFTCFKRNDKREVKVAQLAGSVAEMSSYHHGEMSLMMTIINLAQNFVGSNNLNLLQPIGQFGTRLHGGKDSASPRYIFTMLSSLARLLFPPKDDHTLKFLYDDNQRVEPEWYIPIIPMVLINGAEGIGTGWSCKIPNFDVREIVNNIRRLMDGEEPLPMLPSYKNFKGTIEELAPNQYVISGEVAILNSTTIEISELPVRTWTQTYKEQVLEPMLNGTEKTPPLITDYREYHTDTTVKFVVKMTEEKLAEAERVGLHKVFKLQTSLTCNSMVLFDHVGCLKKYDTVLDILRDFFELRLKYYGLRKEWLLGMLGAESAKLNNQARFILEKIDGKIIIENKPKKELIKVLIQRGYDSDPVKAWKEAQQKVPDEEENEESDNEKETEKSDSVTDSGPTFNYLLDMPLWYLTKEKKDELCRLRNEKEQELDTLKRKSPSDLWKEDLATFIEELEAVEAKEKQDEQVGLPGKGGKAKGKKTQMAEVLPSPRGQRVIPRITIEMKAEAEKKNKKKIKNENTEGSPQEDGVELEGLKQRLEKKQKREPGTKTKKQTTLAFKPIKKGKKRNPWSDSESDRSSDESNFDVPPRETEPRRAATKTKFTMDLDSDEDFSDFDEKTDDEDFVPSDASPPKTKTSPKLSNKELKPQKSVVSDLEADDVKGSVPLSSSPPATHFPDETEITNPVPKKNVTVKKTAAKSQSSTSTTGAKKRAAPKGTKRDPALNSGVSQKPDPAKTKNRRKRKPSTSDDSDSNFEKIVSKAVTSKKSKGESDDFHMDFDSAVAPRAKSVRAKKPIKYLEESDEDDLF

`N.N.[Cl][Pt][Cl]` [Cisplatin, reference compound]: the IC50 (as a rule, the concentration needed to halve the response being measured) worked out at 28.7 ± 0.4 µM in the experiment on MDA‐MB‐231 cells (MDA‐MB‐231, MTT, 72 h); 35.8 ± 0.7 µM with MCF‐7 cells [1] (MCF‐7, MTT, 72 h); 81.3 ± 0.6 µM with MCF‐10A cells (setting [10]).
`CC1(C)S[C@@H]2[C@H](NC(=O)[C@H](N)c3ccccc3)C(=O)N2[C@H]1C(=O)O` [ampicillin, Ampicillin]: the “strain sensibility to ampicillin” value in [2] is “ampicillin‐sensible”.
For `C=C1[C@@H](C)[C@H]2[C@H](Cc3ccccc3)NC(=O)[C@]23OC(=O)/C=C/[C@H](O)CCC[C@@H](C)C/C=C/[C@H]3[C@@H]1O` [CB, cytochalasin B, reference compound], in experiment [3], the “effect on actin polymerization” value is “totally impeded the actin polymerization” and the “actin polymerization curve, RFU reached (lowest point/plateau)” value is “approximately 20,000 RFU”. In experiment [4], the “effect on actin depolymerization” value was “no relevant changes in RFU”. Besides, the “actin depolymerization curve, RFU reached” value in [4] (initial value 28,000 RFU) is on record as “about 28,000 RFU”.
Consider `C/C1=C/C(=O)O[C@@H]2C[C@@H](CC[C@H](C)/C=C\C=C\CC1)O[C@@](O)([C@@H]1CSC(=O)N1)C2` [Latrunculin A, reference compound], for which the IC50 with MDA‐MB‐231 cells (Homo sapiens, MDA-MB-231, 72 h) came out at 0.024 µM; in the experiment on MCF‐7 cells [1] (Homo sapiens, MCF7, 72 h), 0.14 µM; in the experiment on MCF‐10A cells (Homo sapiens, MCF-10A), 0.045 µM. Further, the “effect on actin polymerization” value in [3] is recorded as “totally impeded the actin polymerization”. Besides, the “effect on actin depolymerization” value in experiment [4] is “actin depolymerization has occurred”.
Take “[4,5‐dichloro‐[(N‐methyl‐N’(2‐hydroxy‐2‐phenyl‐ethyl)imidazole‐2‐ylidene]silver(I)] acetate [Compound 6]”: the MIC (in general, the smallest concentration in the dilution series that meets the test's criterion for growth inhibition) in experiment [5] is 10 µg/mL; in [6], 5 µg/mL; in experiment [7] it was 10 µg/mL. In addition, the IC50 is 38.1 ± 0.8 µM in the experiment with MDA‐MB‐231 cells (MDA‐MB‐231, MTT, 72 h); 13.2 ± 0.3 µM with MCF‐7 cells [1] (MCF‐7, MTT, 72 h); over 200 µM in the experiment on MCF‐10A cells (setting [10]). Besides, the “effect on actin polymerization” value in experiment [3] is on record as “inhibitory activity on the polymerization of G‐actin, higher than that of CB”. Further, the “time to reach the lowest point of the polymerization curve” value in experiment [3] is reported as “around 12 minutes”. The “actin polymerization curve, RFU reached (lowest point/plateau)” value in experiment [3] was “approximately 13,000 RFU”. For the same compound, the “effect on actin depolymerization” value in experiment [4] is listed as “able to act as a depolymerization inducer”. Moreover, in the experiment with MCF‐7 cells [8], the “actin cytoskeleton organization / cell morphology” value is “caused comparable disorganization of this structure”. Besides, the “inhibition of hTopo I activity” value at recombinant human topo I is given as “total inhibition of the enzyme activity”. In addition, the “inhibition of hTopo II activity” value was “did not produce the enzyme inhibition” at human topoisomerase II (1 μM) and “totally inhibit the hTopo II activity” against human topoisomerase II (10 μM). Also, the “apoptosis (green nuclear fluorescence, DNA fragmentation)” value in the experiment with MCF‐7 cells [9] is “induced apoptosis”.
With `COC(Cn1ccn(C)[c]1=[Ag-2][I])c1ccccc1` (stereo not shown) [Compound 3, [N‐methyl,N’‐(2‐metoxy‐2‐phenyl)ethyl‐imidazole‐2‐ylidenesilver(I)] iodide], the values for the MIC in experiment [5], in experiment [6] and in [7] were 5 µg/mL, 5 µg/mL and 10 µg/mL, respectively. Moreover, the IC50 in the experiment with MDA‐MB‐231 cells (MDA‐MB‐231, MTT, 72 h) was 52.6 ± 0.3 µM; with MCF‐7 cells [1] (MCF‐7, MTT, 72 h), 31.8 ± 0.8 µM; in the experiment with MCF‐10A cells (setting [10]) it was over 200 µM.
